Positions count from the first letter of the chain named.
Assays:
[1] = test system: T1, Oleandomycin glycosyltransferase (Streptomyces antibioticus), Q53685 [P67T,S132F,A242V]; test: Activity of Streptomyces antibioticus OleD P67T/S132F/A242V mutant assessed as conversion rate of compound to produce glucoside 3 using NDP sugar donor-UDP-3-deoxy-glucose after 3 hrs by HPLC
T1 sequence (whole entry): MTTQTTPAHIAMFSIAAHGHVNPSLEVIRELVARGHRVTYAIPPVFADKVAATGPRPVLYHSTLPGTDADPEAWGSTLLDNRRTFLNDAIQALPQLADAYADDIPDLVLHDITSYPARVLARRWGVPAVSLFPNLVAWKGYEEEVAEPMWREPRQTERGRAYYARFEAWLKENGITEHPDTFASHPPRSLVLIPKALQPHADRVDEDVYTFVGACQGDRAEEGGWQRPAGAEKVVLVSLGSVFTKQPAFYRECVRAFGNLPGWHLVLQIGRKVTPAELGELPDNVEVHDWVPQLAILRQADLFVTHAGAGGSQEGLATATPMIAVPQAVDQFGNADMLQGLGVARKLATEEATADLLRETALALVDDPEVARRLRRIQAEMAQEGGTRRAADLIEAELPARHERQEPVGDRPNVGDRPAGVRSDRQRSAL
Method in brief: (§1)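 End-point donor-specificity assay with purified OleD enzyme. Percentage conversion was read after 3 h. Quenched reactions were run by reverse-phase C18 HPLC with a 10–90% CH3CN gradient in 0.1% formic acid/H2O over 20 min at 1 ml min–1, with detection at 254 nm. Products were identified by LC-MS, by comparison to standards where available, and by fluorescence.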

[2] = test system: T2, Oleandomycin glycosyltransferase (Streptomyces antibioticus), Q53685 [A242V]; test: Activity of Streptomyces antibioticus OleD A242V mutant assessed as conversion rate of compound to produce glucoside 3 using NDP sugar donor UDP-6-azido-glucose after 3 hrs by HPLC; method in brief: as §1
T2 sequence (whole entry): T1 sequence (whole entry) with T67P, F132S

[3] = test system: T1, Oleandomycin glycosyltransferase (Streptomyces antibioticus), Q53685 [P67T,S132F,A242V]; test: Activity of Streptomyces antibioticus OleD P67T/S132F/A242V mutant assessed as conversion rate of compound to produce glucoside 3 using NDP sugar donor UDP-4-deoxy-glucose after 3 hrs by HPLC; method in brief: as §1
[4] = test system: T3, Oleandomycin glycosyltransferase (Streptomyces antibioticus), Q53685 [P67T]; test: Activity of Streptomyces antibioticus OleD P67T mutant assessed as as rate of glucoside formation measured as nanomoles of product formed per minute per mg of enzyme
T3 sequence (whole entry): T1 sequence (whole entry) with F132S, V242A

[5] = test system: T1, Oleandomycin glycosyltransferase (Streptomyces antibioticus), Q53685 [P67T,S132F,A242V]; test: Activity of Streptomyces antibioticus OleD P67T/S132F/A242V mutant assessed as conversion rate of compound to produce glucoside 3 using NDP sugar UDP-xylose after 3 hrs by HPLC; method in brief: as §1
[6] = test system: T1, Oleandomycin glycosyltransferase (Streptomyces antibioticus), Q53685 [P67T,S132F,A242V]; test: Activity of Streptomyces antibioticus OleD P67T/S132F/A242V mutant assessed as conversion rate of compound to produce glucoside 3 using NDP sugar donor UDP-2-amino-glucose after 3 hrs by HPLC; method in brief: as §1
[7] = test system: T2, Oleandomycin glycosyltransferase (Streptomyces antibioticus), Q53685 [A242V]; test: Activity of Streptomyces antibioticus OleD A242V mutant assessed as conversion rate of compound to produce glucoside 3 using NDP sugar donor UDP-xylose after 3 hrs by HPLC; method in brief: as §1
[8] = test system: T1, Oleandomycin glycosyltransferase (Streptomyces antibioticus), Q53685 [P67T,S132F,A242V]; test: Activity of Streptomyces antibioticus OleD P67T/S132F/A242V mutant assessed as conversion rate of compound to produce glucoside 3 using NDP sugar donor UDP-6-thio-glucose after 3 hrs by HPLC; method in brief: as §1
[9] = test system: T2, Oleandomycin glycosyltransferase (Streptomyces antibioticus), Q53685 [A242V]; test: Activity of Streptomyces antibioticus OleD A242V mutant assessed as as rate of glucoside formation measured as nanomoles of product formed per minute per mg of enzyme
[10] = test system: T4, Oleandomycin glycosyltransferase (Streptomyces antibioticus), Q53685 [S132F]; test: Activity of Streptomyces antibioticus OleD S132F mutant assessed as conversion rate of compound to produce glucoside 3 using NDP sugar donor UDP-6-azido-glucose after 3 hrs by HPLC; method in brief: as §1
T4 sequence (whole entry): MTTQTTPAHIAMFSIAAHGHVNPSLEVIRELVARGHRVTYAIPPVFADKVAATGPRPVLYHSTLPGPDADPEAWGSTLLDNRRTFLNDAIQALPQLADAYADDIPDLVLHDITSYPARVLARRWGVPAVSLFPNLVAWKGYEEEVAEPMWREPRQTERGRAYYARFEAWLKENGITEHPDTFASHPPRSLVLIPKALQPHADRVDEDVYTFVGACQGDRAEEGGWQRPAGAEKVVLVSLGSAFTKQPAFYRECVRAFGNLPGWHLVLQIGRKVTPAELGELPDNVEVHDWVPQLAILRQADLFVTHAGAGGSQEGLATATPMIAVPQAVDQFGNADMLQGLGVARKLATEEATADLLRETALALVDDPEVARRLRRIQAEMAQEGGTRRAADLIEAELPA

[11] = test system: T4, Oleandomycin glycosyltransferase (Streptomyces antibioticus), Q53685 [S132F]; test: Activity of Streptomyces antibioticus OleD S132F mutant assessed as conversion rate of compound to produce glucoside 3 using NDP sugar donor UDP-glucose after 3 hrs by HPLC; method in brief: as §1
[12] = test system: T1, Oleandomycin glycosyltransferase (Streptomyces antibioticus), Q53685 [P67T,S132F,A242V]; test: Activity of Streptomyces antibioticus OleD P67T/S132F/A242V mutant assessed as conversion rate of compound to produce glucoside 3 using NDP sugar donor UDP-4-amino-glucose after 3 hrs by HPLC; method in brief: as §1

## Cc1cc(=O)oc2cc(O)ccc12
[1]
  Activity: 8%
[2]
  Activity: 2%
[3]
  Activity: 22%
[4]
  Activity: 15.7 nmol/min
[5]
  Activity: 31%
[6]
  Activity: 24%
[7]
  Activity: 2%
[8]
  Activity: 47%
[9]
  Activity: 5.4 nmol/min
[10]
  Activity: 1%
[11]
  Activity: 48%
[12]
  Activity: 13%

— ChEMBL document CHEMBL1221207, “Expanding the promiscuity of a natural-product glycosyltransferase by directed evolution” (Nat Chem Biol, 2007)
